Experimental data taken from ChEMBL document CHEMBL1140391, “8-Substituted 3,4-dihydroquinolinones as a novel scaffold for atypical antipsychotic activity” (Bioorg Med Chem Lett, 2005).

What was measured:
D(2) dopamine receptor = D(2) dopamine receptor (Homo sapiens, UniProt P14416); assay: Binding affinity against Dopamine receptor D2 expressed in CHO cells; type: cell-based
In short: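 Radioligand binding with [³H]spiperone on membranes of CHO cells expressing human DA D₂ receptors. Membranes and radioligand were incubated 120 min with or without varying compound concentrations. Haloperidol at high concentration defined nonspecific binding. Bound label was separated by vacuum filtration and counted by liquid scintillation. IC₅₀ was fitted by nonlinear regression and converted to Ki with Cheng–Prusoff.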

[1] = molecular target: 5-hydroxytryptamine receptor 2A (Homo sapiens, UniProt P28223); assay: Binding affinity for 5-hydroxytryptamine 2A receptor expressed in 3T3 cells; type: cell-based
In short: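 [³H]Ketanserin displacement on membranes of Swiss 3T3 cells expressing human 5-HT2A receptors. Incubation was 120 min across varying compound concentrations. Nonspecific binding came from high unlabeled ketanserin. Bound and free label were separated by vacuum filtration, and bound label was quantified by liquid scintillation. Percent inhibition of specific binding was fitted by nonlinear regression to give IC₅₀, then converted to Ki with Cheng–Prusoff.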

Sequence of D(2) dopamine receptor (P14416 whole entry): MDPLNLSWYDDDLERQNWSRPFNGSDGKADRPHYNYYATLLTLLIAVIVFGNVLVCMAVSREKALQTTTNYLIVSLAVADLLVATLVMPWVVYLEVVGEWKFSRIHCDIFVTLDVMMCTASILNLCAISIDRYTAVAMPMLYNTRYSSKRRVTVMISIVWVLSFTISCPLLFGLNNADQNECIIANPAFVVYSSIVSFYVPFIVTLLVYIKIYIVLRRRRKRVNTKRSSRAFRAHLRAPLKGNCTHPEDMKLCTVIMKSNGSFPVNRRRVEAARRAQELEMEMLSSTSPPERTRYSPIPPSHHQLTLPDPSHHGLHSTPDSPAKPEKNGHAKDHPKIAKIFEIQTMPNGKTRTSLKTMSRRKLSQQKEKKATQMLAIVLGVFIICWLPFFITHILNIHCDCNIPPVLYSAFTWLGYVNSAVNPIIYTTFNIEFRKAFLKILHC
Sequence of 5-hydroxytryptamine receptor 2A (P28223 whole entry): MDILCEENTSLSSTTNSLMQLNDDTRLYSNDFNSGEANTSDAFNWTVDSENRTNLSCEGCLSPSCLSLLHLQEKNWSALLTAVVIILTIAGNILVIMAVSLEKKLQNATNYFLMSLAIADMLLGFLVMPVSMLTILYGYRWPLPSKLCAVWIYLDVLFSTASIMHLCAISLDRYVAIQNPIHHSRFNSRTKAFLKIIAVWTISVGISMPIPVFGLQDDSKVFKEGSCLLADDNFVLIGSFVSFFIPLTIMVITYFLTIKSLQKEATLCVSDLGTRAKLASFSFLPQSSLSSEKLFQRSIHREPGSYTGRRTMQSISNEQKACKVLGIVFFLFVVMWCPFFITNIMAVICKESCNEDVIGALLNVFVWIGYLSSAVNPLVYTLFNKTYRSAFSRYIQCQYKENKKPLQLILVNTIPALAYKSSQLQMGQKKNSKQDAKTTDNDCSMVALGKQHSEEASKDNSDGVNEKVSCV

| SMILES | Ki (D(2) dopamine receptor) [nM] | Ki [1] [nM] |
| --- | --- | --- |
| CC1(C)CCNc2c(CCN3CCN(c4nsc5ccccc45)CC3)cccc21 | 59 | 0.18 |
| CC1CC(=O)Nc2c(CCN3CCN(c4nsc5ccccc45)CC3)cc(Cl)cc21 (configuration not stated) | > 100 | 0.05 |
| CC1CCN(C(=O)c2ccccc2)c2c(CCN3CCN(c4nsc5ccccc45)CC3)cccc21 (configuration not stated) | 16 | 0.61 |
| CC1Cc2cccc(CCN3CCN(c4nsc5ccccc45)CC3)c2NC1=O (configuration not stated) | 73 | 1.06 |
| CC(=O)N1CCC(C)c2c(C)ccc(CCN3CCN(c4noc5ccccc45)CC3)c21 (configuration not stated) | 17 | 0.32 |
| CC1CCN(C(=O)C2CCCCC2)c2c(CCN3CCN(c4nsc5ccccc45)CC3)cccc21 (configuration not stated) | 25 | 0.59 |
| CC1CC(=O)Nc2c(CCN3CCN(c4nsc5ccccc45)CC3)cc(F)cc21 (configuration not stated) | 15 | 0.17 |
| CC(=O)N1CCC(C)c2c(C)ccc(CCN3CCN(c4nsc5ccccc45)CC3)c21 (configuration not stated) | 12 | 0.75 |
| Cc1cc(CCN2CCN(c3noc4ccccc34)CC2)c2c(c1)C(C)CC(=O)N2 (configuration not stated) | 35 | 0.28 |
| COc1cccc(CC(=O)N2CCC(C)c3cccc(CCN4CCN(c5nsc6ccccc56)CC4)c32)c1 (configuration not stated) | 4 | 1.07 |
| CC(=O)N1CCC(C)c2cc(Cl)cc(CCN3CCN(c4nsc5ccccc45)CC3)c21 (configuration not stated) | > 50 | 0.31 |
| CC1(C)CCNc2c(CCN3CCN(c4nsc5ccccc45)CC3)cc(F)cc21 | 55 | 0.28 |
| CC(=O)N1CCC(C)c2cccc(CCN3CCN(c4nsc5ccccc45)CC3)c21 (configuration not stated) | 17 | 0.3 |
| CC(=O)N1CCC(C)c2cc(F)cc(CCN3CCN(c4noc5ccccc45)CC3)c21 (configuration not stated) | 29 | 0.29 |
| CC1CC(=O)Nc2c(CCN3CCN(c4nsc5ccccc45)CC3)cccc21 (configuration not stated) | 21 | 0.22 |
| CC1CC(=O)Nc2c(CCN3CCN(c4noc5ccccc45)CC3)cc(F)cc21 (configuration not stated) | > 100 | 0.28 |
| O=C1CCc2cccc(CCN3CCN(c4nsc5ccccc45)CC3)c2N1 | > 100 | 0.28 |
| CC1CC(=O)N(C)c2c(CCN3CCN(c4nsc5ccccc45)CC3)cccc21 (configuration not stated) | 81 | 0.17 |
| CC(=O)N1CCC(C)c2cc(F)cc(CCN3CCN(c4nsc5ccccc45)CC3)c21 (configuration not stated) | 18 | 0.44 |
| CC1CC(=O)Nc2c(CCN3CCN(c4noc5ccccc45)CC3)cccc21 (configuration not stated) | > 100 | 190 |
| CC1CC(=O)Nc2c(CCN3CCN(c4n[s+]([O-])c5ccccc45)CC3)cc(F)cc21 (configuration not stated) | 92 | 2.23 |
| O=C1CC(c2ccccc2)c2cccc(CCN3CCN(c4nsc5ccccc45)CC3)c2N1 (configuration not stated) | – | 0.18 |
| CC(=O)N1CCC(c2ccccc2)c2cccc(CCN3CCN(c4nsc5ccccc45)CC3)c21 (configuration not stated) | 12 | 2.15 |
| Cc1ccc(CCN2CCN(c3nsc4ccccc34)CC2)c2c1C(C)CC(=O)N2 (configuration not stated) | 11 | 0.13 |
